The source made the active and inactive calls. The calls are words filed in the database; no cut-off is given here.
Assays:
B16 [1] = experiment: Antitumor activity against mouse B16 cells allografted in ip dosed mouse assessed as increase in life span at optimal dose administered qd from day 1 to day 9 post tumor implantation relative to control; type: functional
L1210 [2] = experiment: Antitumor activity against mouse L1210 cells allografted in ip dosed mouse assessed as change in body weight at optimal dose administered qd from day 1 to day 9 post intracerebral tumor implantation measured on day 5 relative to control; type: functional
Outline: (§1)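 Mice bearing tumour cells implanted ip (intracerebrally in the IC-L1210 system) got compound in 0.9% saline ip on the stated schedule, or orally to nonfasting animals in the PO-L1210 system. Day-1 dosing, per day, or every 6 h counted from implantation. The value is the difference in average body weight change (g) on day 5 between the optimal-dose group (T) and controls (C).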

[3] = Drug degradation in lactated Ringer's solution at 25 degC after 4.7 hrs; type: physicochemical; settings: read-out: Drug degradation
L1210 [4] = experiment: Antitumor activity against mouse L1210 cells allografted in ip dosed mouse assessed as change in body weight at optimal dose administered qd on day 1 post tumor implantation measured on day 5 relative to control; type: functional; outline: as §1
L1210 [5] = experiment: Antitumor activity against mouse L1210 cells allografted in ip dosed mouse assessed as change in body weight at optimal dose administered every 6 hrs on day 1, 5 and 9 post tumor implantation measured on day 5 relative to control; type: functional; outline: as §1
Mus musculus [6] = experiment: Toxicity in ip dosed mouse allografted with mouse L1210 cells assessed as dose required for optimal activity administered qd on day 1 post tumor implantation; type: organism-based; settings: in vivo
Outline: (§2)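 Tumour cells were implanted ip (intracerebrally for IC-L1210), with the compound given in 0.9% saline ip, or orally to nonfasting mice in PO-L1210. Dose–response series each halved the preceding dose, expressed as mg/kg per injection. Activity was read as % increase in life-span (% ILS) over untreated controls, and from this the minimum, optimal and maximum active doses were taken.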

L1210 [7] = experiment: Antitumor activity against mouse L1210 cells allografted in ip dosed mouse assessed as dose required for minimal activity administered qd from day 1 to day 9 post intracerebral tumor implantation; type: functional; settings: read-out: MED; outline: as §2
L1210 [8] = experiment: Antitumor activity against mouse L1210 cells allografted in ip dosed mouse assessed as increase in life span at optimal dose administered qd from day 1 to day 9 post intracerebral tumor implantation relative to control; type: functional
Outline: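 L1210 cells implanted intracerebrally in mice. Drug given ip in 0.9% saline, dose-response in twofold dose steps (mg/kg per injection). Antitumor effect as % increase in life-span over untreated controls at the optimal dose. Test minus control body-weight change recorded on day 5.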

L1210 [9] = experiment: Cytotoxicity against mouse L1210 cells assessed as cessation of growth in presence of cytidine; type: functional, cell-based
[10] = Drug degradation in 1 N ammonium hydroxide solution assessed as l-beta-D-Ribofuranosyl-3-guanylurea level; type: physicochemical
B16 [11] = experiment: Antitumor activity against mouse B16 cells allografted in ip dosed mouse assessed as dose required for minimal activity administered qd from day 1 to day 9 post tumor implantation; type: functional; settings: read-out: MED; outline: as §2
[12] = Therapeutic index, ratio of toxicity in ip dosed mouse allografted with mouse L1210 cells assessed as highest dose required for 40% increase in life span to antitumor activity against mouse L1210 cells allografted in ip dosed mouse assessed as lowest dose required for 40% increase in life span; type: organism-based; settings: in vivo, read-out: TI
Outline: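 L1210 cells implanted ip in mice. Drug in 0.9% saline given ip once daily on days 1-9 (QD1-9), dose-response with each dose half of the next higher. % ILS measured against untreated controls. Dose-response data were pooled from five QD1-9 experiments. TI = highest dose giving 40% ILS ÷ lowest dose giving 40% ILS.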

[13] = Half life of the compound at 25 degC at pH 7 by HPLC analysis; type: physicochemical
L1210 [14] = experiment: Cytotoxicity against mouse L1210 cells assessed as cessation of growth in presence of uridine; type: functional, cell-based
Mus musculus [15] = experiment: Toxicity in po dosed mouse allografted with mouse L1210 cells assessed as dose required for optimal activity administered qd from day 1 to day 9 post tumor implantation; type: organism-based; settings: in vivo; outline: as §2
L1210 [16] = experiment: Antitumor activity against mouse L1210 cells allografted in ip dosed mouse assessed as dose required for minimal activity administered every 6 hrs on day 1, 5 and 9 post tumor implantation; type: functional; settings: read-out: MED; outline: as §2
Mus musculus [17] = experiment: Toxicity in ip dosed mouse allografted with mouse L1210 cells assessed as dose required for optimal activity administered qd from day 1 to day 9 post intracerebral tumor implantation; type: organism-based; settings: in vivo; outline: as §2
L1210 [18] = experiment: Antitumor activity against mouse L1210 cells allografted in ip dosed mouse assessed as increase in life span at optimal dose administered qd on day 1, 5 and 9 post tumor implantation relative to control; type: functional
Outline: (§3)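 L1210 leukemia cells implanted ip in mice. Drug given ip in 0.9% saline: day 1 only (QD1); days 1, 5, 9 (Q4D); every 6 h on days 1, 5, 9 (Q4D(Q6H)); or days 1-9 (QD1-9). Dose-response run in twofold steps, dose in mg/kg per injection. % ILS versus untreated controls at the optimal dose. Toxicity taken as test minus control body-weight change on day 5.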

P388 = experiment: Antitumor activity against mouse P388 cells allografted in ip dosed mouse assessed as dose required for maximal activity administered qd from day 1 to day 9 post tumor implantation; type: functional; outline: as §2
L1210 [19] = experiment: Antitumor activity against mouse L1210 cells allografted in ip dosed mouse assessed as increase in life span at optimal dose administered qd from day 1 to day 9 post tumor implantation relative to control; type: functional; outline: as §3
L1210 [20] = experiment: Cytotoxicity against mouse L1210 cells assessed as cessation of growth; type: functional, cell-based
L1210 [21] = experiment: Antitumor activity against 5-azacytidine-resistant mouse L1210 cells allografted in ip dosed mouse assessed as change in body weight at optimal dose administered qd from day 1 to day 9 post tumor implantation measured on day 5 relative to control; type: functional; outline: as §1
[22] = Solubility of the compound in water at pH 6; type: physicochemical
Mus musculus [23] = experiment: Toxicity in ip dosed mouse allografted with 5-azacytidine-resistant mouse L1210 cells assessed as dose required for optimal activity administered qd from day 1 to day 9 post tumor implantation; type: organism-based; settings: in vivo; outline: as §2
[24] = Chemical stability in 1 N ammonium hydroxide solution at room temperature after 7 days; type: physicochemical; settings: 168 h
Outline: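 The compound was stored 7 days at room temperature in 1 N ammonium hydroxide, then recovered and checked as the free base.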

Nc1ncn([C@@H]2O[C@H](CO)[C@@H](O)[C@H]2O)c(=O)n1 [AZACITIDINE]
ILS (B16 [1]): 20% | Activity (L1210 [2]): -0.5 g | degraded at 4.7 h [3]: 15% | Activity (L1210 [4]): -3.8 g | Activity (L1210 [5]): -1.5 g | Activity (Mus musculus [6]): 50 mg/kg | minimal effective dose (L1210 [7]): 0.75 mg/kg | ILS (L1210 [8]): 28% | Activity (L1210 [9]): inactive | Stability [10]: Unstable | minimal effective dose (B16 [11]): 1.5 mg/kg | selectivity ratio [12]: 14 | half-life [13]: 48 h | Activity (L1210 [14]): inactive | Activity (Mus musculus [15]): 12.5 mg/kg | minimal effective dose (L1210 [16]): 1.25 mg/kg | Activity (Mus musculus [17]): 0.75 mg/kg | ILS (L1210 [18]): 94% | MAD (P388): 3 mg/kg | ILS (L1210 [19]): 128% | Activity (L1210 [20]): Active

Cl.NC1=NC(=O)N([C@@H]2O[C@H](CO)[C@@H](O)[C@H]2O)CN1
ILS (B16 [1]): 19% | Activity (L1210 [2]): -1.9 g | Activity (L1210 [21]): 0.1 g | Activity (L1210 [4]): -3.1 g | Activity (L1210 [5]): -2.5 g | Activity (Mus musculus [6]): 600 mg/kg | minimal effective dose (L1210 [7]): 25 mg/kg | ILS (L1210 [8]): 46% | selectivity ratio [12]: 40 | Activity (Mus musculus [15]): 400 mg/kg | minimal effective dose (L1210 [16]): 9.4 mg/kg | solubility [22]: 40 mg/mL | Activity (Mus musculus [17]): 100 mg/kg | ILS (L1210 [18]): 96% | MAD (P388): 200 mg/kg | ILS (L1210 [19]): 116% | Activity (Mus musculus [23]): 25 mg/kg | Stability [24]: Stable

Source: ChEMBL document CHEMBL3272089, “Synthesis and antitumor activity of dihydro-5-azacytidine, a hydrolytically stable analogue of 5-azacytidine” (J Med Chem, 1977)
